Results taken from the M2OR odorant receptor database.
Substitutions are numbered along the chain they refer to.

Tests used:
Conditions in all cases: stereoisomer not certain
[1] = target: T1, OR4S2 (Homo sapiens) (UniProt Q8NH73)
T1 sequence (whole entry): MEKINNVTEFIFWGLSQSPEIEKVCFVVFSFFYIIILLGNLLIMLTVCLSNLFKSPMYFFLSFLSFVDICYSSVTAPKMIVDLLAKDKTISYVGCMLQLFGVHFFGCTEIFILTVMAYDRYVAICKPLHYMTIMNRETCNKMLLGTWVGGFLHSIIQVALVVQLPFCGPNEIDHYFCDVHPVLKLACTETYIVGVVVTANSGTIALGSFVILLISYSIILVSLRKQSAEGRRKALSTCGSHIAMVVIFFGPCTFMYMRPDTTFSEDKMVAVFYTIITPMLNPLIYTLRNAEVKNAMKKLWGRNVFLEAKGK
Summary of the method: (§1)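 Assay methods differ from source to source, frequently being transient luciferase assays in mammalian cell lines. For each receptor–molecule pair, the label responsive (active) applies when the original authors judged the measured signal statistically different from baseline, and non-responsive (inactive) applies otherwise.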

[2] = target: T2, OR4X1 (Homo sapiens) (UniProt Q8NH49)
T2 sequence (whole entry): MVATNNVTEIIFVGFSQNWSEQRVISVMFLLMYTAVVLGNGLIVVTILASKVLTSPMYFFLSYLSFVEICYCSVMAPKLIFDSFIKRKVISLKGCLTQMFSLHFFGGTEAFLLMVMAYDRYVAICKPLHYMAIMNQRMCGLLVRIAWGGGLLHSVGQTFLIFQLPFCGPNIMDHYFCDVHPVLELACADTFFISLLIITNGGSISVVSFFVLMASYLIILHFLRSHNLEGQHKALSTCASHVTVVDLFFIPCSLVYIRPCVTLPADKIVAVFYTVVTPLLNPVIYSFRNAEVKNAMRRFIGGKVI
Summary of the method: as §1

[3] = target: T3, OR4X2 (Homo sapiens) (UniProt Q8NGF9)
T3 sequence (whole entry): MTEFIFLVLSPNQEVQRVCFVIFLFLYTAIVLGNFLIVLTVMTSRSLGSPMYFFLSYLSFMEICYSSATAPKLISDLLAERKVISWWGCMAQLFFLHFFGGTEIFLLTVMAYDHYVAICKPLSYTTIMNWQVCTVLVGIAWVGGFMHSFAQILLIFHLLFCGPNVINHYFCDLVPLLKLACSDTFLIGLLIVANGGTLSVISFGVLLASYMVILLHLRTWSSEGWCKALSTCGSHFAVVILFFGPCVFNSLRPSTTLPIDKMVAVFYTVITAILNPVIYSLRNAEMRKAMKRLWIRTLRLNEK
Summary of the method: as §1

[4] = target: T4, OR51A2 (Homo sapiens) (UniProt Q8NGJ7)
T4 sequence (whole entry): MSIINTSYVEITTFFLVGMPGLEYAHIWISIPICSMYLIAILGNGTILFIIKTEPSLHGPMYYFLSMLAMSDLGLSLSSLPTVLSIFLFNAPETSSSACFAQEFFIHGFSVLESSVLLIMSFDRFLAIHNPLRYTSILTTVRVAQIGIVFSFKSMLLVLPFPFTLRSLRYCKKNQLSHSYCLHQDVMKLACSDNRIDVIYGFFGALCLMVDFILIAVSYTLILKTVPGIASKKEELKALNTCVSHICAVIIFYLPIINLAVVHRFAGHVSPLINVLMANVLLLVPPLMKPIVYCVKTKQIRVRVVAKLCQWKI
Summary of the method: as §1

[5] = target: T5, OR51A4 (Homo sapiens) (UniProt Q8NGJ6)
T5 sequence (whole entry): T4 sequence (whole entry) with G59E, T94I, S97N, S167N, P227L, E235Q, G267R, M288T, K289N, W311R
Summary of the method: as §1

[6] = target: T6, OR51A7 (Homo sapiens) (UniProt Q8NH64)
T6 sequence (whole entry): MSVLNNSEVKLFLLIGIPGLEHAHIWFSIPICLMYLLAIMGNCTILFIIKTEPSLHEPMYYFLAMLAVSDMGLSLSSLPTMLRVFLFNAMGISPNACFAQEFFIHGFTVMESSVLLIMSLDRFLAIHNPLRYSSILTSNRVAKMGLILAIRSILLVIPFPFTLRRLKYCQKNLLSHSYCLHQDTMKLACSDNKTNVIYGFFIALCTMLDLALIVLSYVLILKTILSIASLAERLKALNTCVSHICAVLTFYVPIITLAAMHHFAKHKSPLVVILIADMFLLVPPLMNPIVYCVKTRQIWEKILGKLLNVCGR
Summary of the method: as §1

[7] = target: T7, OR51B2 (Homo sapiens) (UniProt Q9Y5P1)
T7 sequence (whole entry): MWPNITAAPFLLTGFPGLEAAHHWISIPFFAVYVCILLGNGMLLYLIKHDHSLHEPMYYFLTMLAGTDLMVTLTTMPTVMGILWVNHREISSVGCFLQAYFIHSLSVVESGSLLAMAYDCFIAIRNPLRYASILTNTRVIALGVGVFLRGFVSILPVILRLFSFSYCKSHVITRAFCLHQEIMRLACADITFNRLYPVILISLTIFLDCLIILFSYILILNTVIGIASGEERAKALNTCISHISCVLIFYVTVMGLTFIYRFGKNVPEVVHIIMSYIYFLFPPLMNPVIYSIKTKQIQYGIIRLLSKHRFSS
Summary of the method: as §1

[8] = target: T8, OR51B4 (Homo sapiens) (UniProt Q9Y5P0)
T8 sequence (whole entry): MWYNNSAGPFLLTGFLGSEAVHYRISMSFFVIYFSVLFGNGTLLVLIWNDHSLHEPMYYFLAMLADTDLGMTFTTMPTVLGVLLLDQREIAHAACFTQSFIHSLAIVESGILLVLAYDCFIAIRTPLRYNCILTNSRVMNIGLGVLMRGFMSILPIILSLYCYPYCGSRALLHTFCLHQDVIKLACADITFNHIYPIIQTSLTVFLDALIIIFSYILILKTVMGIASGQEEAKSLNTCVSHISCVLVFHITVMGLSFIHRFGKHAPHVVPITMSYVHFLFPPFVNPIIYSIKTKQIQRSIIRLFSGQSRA
Summary of the method: as §1

[9] = target: T9, OR51B5 (Homo sapiens) (UniProt Q9H339)
T9 sequence (whole entry): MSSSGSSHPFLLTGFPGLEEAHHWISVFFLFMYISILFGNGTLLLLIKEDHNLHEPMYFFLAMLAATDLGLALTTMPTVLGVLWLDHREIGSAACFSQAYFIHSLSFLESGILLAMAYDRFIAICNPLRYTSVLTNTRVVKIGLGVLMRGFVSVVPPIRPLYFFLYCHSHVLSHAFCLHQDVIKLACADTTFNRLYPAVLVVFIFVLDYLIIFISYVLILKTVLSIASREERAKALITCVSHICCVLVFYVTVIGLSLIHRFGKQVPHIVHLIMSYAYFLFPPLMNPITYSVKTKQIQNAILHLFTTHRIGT
Summary of the method: as §1

[10] = target: T10, OR51B6 (Homo sapiens) (UniProt Q9H340)
T10 sequence (whole entry): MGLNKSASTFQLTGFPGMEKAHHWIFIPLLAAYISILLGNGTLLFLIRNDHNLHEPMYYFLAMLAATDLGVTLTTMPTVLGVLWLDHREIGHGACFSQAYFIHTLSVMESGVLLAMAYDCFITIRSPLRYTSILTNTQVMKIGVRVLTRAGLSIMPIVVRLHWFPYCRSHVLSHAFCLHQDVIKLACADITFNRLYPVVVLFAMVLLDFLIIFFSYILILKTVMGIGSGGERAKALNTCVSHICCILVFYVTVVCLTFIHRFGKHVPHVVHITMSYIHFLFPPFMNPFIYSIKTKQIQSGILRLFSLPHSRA
Summary of the method: as §1

[11] = target: T11, OR51D1 (Homo sapiens) (UniProt Q8NGF3)
T11 sequence (whole entry): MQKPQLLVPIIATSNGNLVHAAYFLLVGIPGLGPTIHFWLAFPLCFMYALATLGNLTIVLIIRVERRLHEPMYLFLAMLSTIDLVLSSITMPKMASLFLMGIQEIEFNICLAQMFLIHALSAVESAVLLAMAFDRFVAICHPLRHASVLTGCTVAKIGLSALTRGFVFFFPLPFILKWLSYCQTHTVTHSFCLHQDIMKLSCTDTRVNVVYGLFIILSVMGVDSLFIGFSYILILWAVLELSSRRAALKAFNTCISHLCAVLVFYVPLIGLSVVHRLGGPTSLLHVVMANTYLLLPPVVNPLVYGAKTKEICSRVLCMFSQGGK
Summary of the method: as §1

[12] = target: T12, OR51E1 (Homo sapiens) (UniProt Q8TCB6)
T12 sequence (whole entry): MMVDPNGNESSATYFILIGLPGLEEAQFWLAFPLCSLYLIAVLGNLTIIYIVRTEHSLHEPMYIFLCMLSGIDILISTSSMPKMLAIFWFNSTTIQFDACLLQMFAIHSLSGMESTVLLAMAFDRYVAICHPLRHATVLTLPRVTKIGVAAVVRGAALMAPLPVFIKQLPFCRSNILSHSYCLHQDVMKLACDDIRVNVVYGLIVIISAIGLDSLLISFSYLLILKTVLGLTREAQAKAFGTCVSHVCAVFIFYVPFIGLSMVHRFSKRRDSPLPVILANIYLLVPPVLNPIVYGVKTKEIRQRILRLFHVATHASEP
Summary of the method: as §1

[13] = target: T13, OR51E2 (Homo sapiens) (UniProt Q9H255)
T13 sequence (whole entry): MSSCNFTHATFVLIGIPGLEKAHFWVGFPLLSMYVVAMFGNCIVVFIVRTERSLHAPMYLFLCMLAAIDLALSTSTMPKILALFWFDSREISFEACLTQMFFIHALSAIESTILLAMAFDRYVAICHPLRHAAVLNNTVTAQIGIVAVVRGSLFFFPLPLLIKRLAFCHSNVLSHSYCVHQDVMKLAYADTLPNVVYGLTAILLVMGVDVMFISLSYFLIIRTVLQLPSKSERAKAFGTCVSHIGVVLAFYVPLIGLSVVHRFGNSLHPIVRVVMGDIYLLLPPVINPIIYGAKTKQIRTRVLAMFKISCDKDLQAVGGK
Summary of the method: as §1

[14] = target: T14, OR51F2 (Homo sapiens) (UniProt Q8NH61)
T14 sequence (whole entry): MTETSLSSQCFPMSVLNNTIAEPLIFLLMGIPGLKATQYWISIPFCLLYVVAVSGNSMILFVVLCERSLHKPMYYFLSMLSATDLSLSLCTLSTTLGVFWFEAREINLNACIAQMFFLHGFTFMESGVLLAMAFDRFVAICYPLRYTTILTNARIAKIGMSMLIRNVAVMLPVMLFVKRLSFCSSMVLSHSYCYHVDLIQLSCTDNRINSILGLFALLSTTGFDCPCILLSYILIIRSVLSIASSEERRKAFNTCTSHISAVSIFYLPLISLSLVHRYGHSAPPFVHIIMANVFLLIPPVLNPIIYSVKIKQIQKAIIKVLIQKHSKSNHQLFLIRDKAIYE
Summary of the method: as §1

[15] = target: T15, OR51G1 (Homo sapiens) (UniProt Q8NGK1)
T15 sequence (whole entry): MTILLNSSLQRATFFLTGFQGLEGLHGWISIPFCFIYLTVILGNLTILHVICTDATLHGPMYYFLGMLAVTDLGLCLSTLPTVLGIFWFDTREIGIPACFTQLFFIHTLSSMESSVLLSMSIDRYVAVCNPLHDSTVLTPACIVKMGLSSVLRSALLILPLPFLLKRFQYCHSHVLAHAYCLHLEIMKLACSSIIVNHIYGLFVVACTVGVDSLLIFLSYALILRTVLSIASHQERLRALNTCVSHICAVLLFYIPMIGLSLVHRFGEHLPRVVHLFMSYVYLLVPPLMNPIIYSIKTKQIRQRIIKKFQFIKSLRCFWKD
Summary of the method: as §1

[16] = target: T16, OR51G2 (Homo sapiens) (UniProt Q8NGK0)
T16 sequence (whole entry): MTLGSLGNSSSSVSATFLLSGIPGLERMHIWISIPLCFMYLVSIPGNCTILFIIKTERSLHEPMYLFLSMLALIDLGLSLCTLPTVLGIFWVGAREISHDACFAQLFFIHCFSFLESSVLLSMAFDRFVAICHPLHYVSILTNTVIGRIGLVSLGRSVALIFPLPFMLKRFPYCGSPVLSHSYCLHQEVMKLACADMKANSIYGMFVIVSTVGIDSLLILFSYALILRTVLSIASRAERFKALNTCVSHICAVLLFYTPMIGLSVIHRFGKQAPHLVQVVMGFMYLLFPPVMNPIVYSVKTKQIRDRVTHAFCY
Summary of the method: as §1

[17] = target: T17, OR51I1 (Homo sapiens) (UniProt Q9H343)
T17 sequence (whole entry): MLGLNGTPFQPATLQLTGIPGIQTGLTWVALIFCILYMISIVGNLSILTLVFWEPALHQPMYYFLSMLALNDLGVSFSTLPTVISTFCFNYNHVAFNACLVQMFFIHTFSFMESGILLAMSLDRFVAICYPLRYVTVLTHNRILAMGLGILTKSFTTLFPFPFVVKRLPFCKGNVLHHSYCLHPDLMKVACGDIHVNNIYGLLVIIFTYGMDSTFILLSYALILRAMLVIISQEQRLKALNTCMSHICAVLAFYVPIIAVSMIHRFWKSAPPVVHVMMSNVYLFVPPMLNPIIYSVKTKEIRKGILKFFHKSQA
Summary of the method: as §1

Measured: odorant receptor agonist call

CC1=C(O)C(=O)OC1C (stereo not drawn)
inactive: all assays above

CCCCCCCCCCCC(=O)OC
inactive: [9]
